Consider 19 molecules from ChEMBL document CHEMBL4425094, “Novel Benzo[a]quinolizidine Analogs Induce Cancer Cell Death through Paraptosis and Apoptosis” (J Med Chem, 2016).

Some results are limits rather than exact numbers.

Test [1] concerns RWPE-1. Put plainly: Cytotoxicity against human RWPE1 cells assessed as cell growth inhibition after 24 hrs by MTT assay. Type of test: cell-based. As to conditions: RWPE-1, 24 h. The procedure, abridged:
(§1)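 Cells seeded 24 h in RPMI 1640 + 10% FBS. RWPE-1 was kept in K-SFM with bovine pituitary extract and EGF. Cells then exposed to compounds for 24 h at 37 °C, 5% CO2, with DMSO vehicle and docetaxel as positive control. MTT added for 4 h, absorbance read at 570 nm. Triplicate runs, IC50 reported as mean of three experiments.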
For orientation: Formazan colour is commonly taken as a measure of viable cells.

The subject of test [2] is K562. Nature of the test: Cytotoxicity against human K562 cells assessed as cell growth inhibition after 24 hrs by MTT assay. To be noted: K562, 24 h. The class given is functional, cell-based. The gist of the method: as §1
The test system of test [3] is HeLa. Put plainly: Cytotoxicity against human HeLa cells assessed as cell growth inhibition after 24 hrs by MTT assay. The class given is functional, cell-based. The procedure, abridged: as §1
In test [4] the test system is MCF7. Put plainly: Cytotoxicity against human MCF7 cells assessed as cell growth inhibition after 24 hrs by MTT assay. To be noted: MCF7, 24 h. Type of test: functional, cell-based. The gist of the method: as §1
The subject of test [5] is MDA-MB-231. Nature of the test: Cytotoxicity against human MDA-MB-231 cells assessed as cell growth inhibition after 24 hrs by MTT assay. The class given is functional, cell-based. To be noted: MDA-MB-231, 24 h. The procedure, abridged:
as §1

Test [6] deals with PC-3. Put plainly: Cytotoxicity against human PC3 cells assessed as cell growth inhibition after 24 hrs by MTT assay. The class given is functional, cell-based. To be noted: PC-3, 24 h. The gist of the method: as §1
In test [7] the test system is DU-145. Nature of the test: Cytotoxicity against human DU145 cells assessed as cell growth inhibition after 24 hrs by MTT assay. Type of test: functional, cell-based. As to conditions: DU-145, 24 h. The procedure, abridged:
as §1

As for `CCCCCCCCCCCCCCCCOc1cc2c(cc1OCCCCCCCCCCCCCCCC)[C@@H]1C[C@@H](O)C[C@@H](C)N1CC2`, the half-inhibitory concentration (IC50) in test [1], in test [2], in test [3], in test [4], in test [5] and in test [6] was more than 20 µM throughout. Moreover, the IC50 in test [7] is more than 20 µM.

With `CC[C@@H]1CC(=O)C[C@H]2c3cc(OCc4ccccc4)c(OCc4ccccc4)cc3CCN12` (relative stereo), the concentration for half-maximal inhibition (IC50) in test [1], in test [2], in test [3], in test [4], in test [5] and in test [6] was more than 20 µM in each case. Also, in test [7], the IC50 is more than 20 µM.

For the molecule `COc1cc2c(cc1OC)[C@@H]1C[C@@H](O)C[C@@H](c3ccccc3)N1CC2`, the half-inhibitory concentration (IC50) in test [1], in test [2], in test [3], in test [4], in test [5] and in test [6] was more than 20 µM throughout. Further, the IC50 in test [7] is more than 20 µM.

Turning to `CC[C@@H]1C[C@@H](O)C/C=C(/C)[C@H]2c3cc(OCc4ccccc4)c(OCc4ccccc4)cc3CCN12`, the IC50 in test [1], in test [2], in test [3], in test [4], in test [5] and in test [6] was more than 20 µM in each case. Also, in test [7], the IC50 was more than 20 µM.

For `CCCCCCOc1cc2c(cc1OCCCCCC)[C@@H]1C[C@@H](O)C[C@@H](C)N1CC2`, the IC50 in test [1], in test [2], in test [3], in test [4], in test [5] and in test [6] was more than 20 µM each time. The concentration for half-maximal inhibition (IC50) in test [7] was more than 20 µM.

Consider `O=C1C[C@@H](c2ccc([N+](=O)[O-])cc2)N2CCc3cc(OCc4ccccc4)c(OCc4ccccc4)cc3[C@@H]2C1`, for which the half-maximal inhibitory concentration (IC50) in test [1], in test [2], in test [3], in test [4], in test [5] and in test [6] was more than 20 µM in each case. Besides, the concentration for half-maximal inhibition (IC50) in test [7] is more than 20 µM.

For `CCOC1c2cc(OCc3cc(C)cc(C)c3)c(OCc3cc(C)cc(C)c3)cc2CCN1C(=O)OC(C)(C)C` (stereo not drawn), the IC50 in test [1], in test [2], in test [3], in test [4], in test [5] and in test [6] was more than 20 µM each time. Also, the IC50 in test [7] is more than 20 µM.

For `COc1ccc([C@@H]2C[C@H](O)C[C@H]3c4cc(OCc5cc(F)cc(F)c5)c(OCc5cc(F)cc(F)c5)cc4CCN23)cc1OC`, the IC50 in test [1], in test [2], in test [3], in test [4], in test [5] and in test [6] was more than 20 µM in each case. Besides, in test [7], the IC50 is more than 20 µM.

`C/C=C/C(=O)CC1c2cc(OCc3cc(C)cc(C)c3)c(OCc3cc(C)cc(C)c3)cc2CCN1C(=O)OC(C)(C)C` (stereo not drawn): the IC50 in test [1], in test [2], in test [3], in test [4], in test [5] and in test [6] was more than 20 µM in each case. In addition, in test [7], the half-maximal inhibitory concentration (IC50) is more than 20 µM.

On to `C[C@@H]1CC(=O)C[C@H]2c3cc(OCc4ccc(C(C)(C)C)cc4)c(OCc4ccc(C(C)(C)C)cc4)cc3CCN12` (relative stereo), for which the IC50 in test [1], in test [2], in test [3], in test [4], in test [5] and in test [6] was more than 20 µM throughout. For the same molecule, the 50% inhibitory concentration (IC50) in test [7] is more than 20 µM.

With `COc1cc2c(cc1OC)[C@@H]1CC(=O)C[C@@H](c3ccccc3)N1CC2` (relative stereo), the IC50 in test [1], in test [2], in test [3], in test [4], in test [5] and in test [6] was more than 20 µM in each case. The half-inhibitory concentration (IC50) in test [7] is more than 20 µM.

Take `O=C1C[C@@H](c2ccc(-c3ccccc3)cc2)N2CCc3cc(OCc4ccccc4)c(OCc4ccccc4)cc3[C@@H]2C1` (relative stereo): the half-inhibitory concentration (IC50) in test [1], in test [2], in test [3], in test [4], in test [5] and in test [6] was more than 20 µM each time. Also, the IC50 in test [7] was more than 20 µM.

`O=C1C[C@@H](c2ccccc2)N2CCc3ccccc3[C@@H]2C1` (relative stereo): the half-inhibitory concentration (IC50) in test [1], in test [2], in test [3], in test [4], in test [5] and in test [6] was more than 20 µM in each case. The IC50 in test [7] was more than 20 µM.

Take `C[C@]1(O)C[C@@H](c2ccccc2)N2CCc3cc(OCc4ccccc4)c(OCc4ccccc4)cc3[C@@H]2C1`: the half-maximal inhibitory concentration (IC50) in test [1], in test [2], in test [3], in test [4], in test [5] and in test [6] was more than 20 µM each time. The IC50 in test [7] is more than 20 µM.

As for `COc1ccc([C@@H]2CC(=O)C[C@H]3c4cc(OCc5ccccc5)c(OCc5ccccc5)cc4CCN23)cc1OC` (relative stereo), the half-inhibitory concentration (IC50) in test [1], in test [2], in test [3], in test [4], in test [5] and in test [6] was more than 20 µM in each case. In addition, the half-inhibitory concentration (IC50) in test [7] was more than 20 µM.

As to `CCC[C@@H]1C[C@H](O)C/C=C(/CC)[C@H]2c3cc(OCc4ccccc4)c(OCc4ccccc4)cc3CCN12`, the IC50 in test [1], in test [2], in test [3], in test [4], in test [5] and in test [6] was more than 20 µM throughout. The concentration for half-maximal inhibition (IC50) in test [7] was more than 20 µM.

As to `O[C@H]1C[C@@H](c2ccccc2)N2CCc3cc4c(cc3[C@@H]2C1)OCO4`, the IC50 in test [1], in test [2], in test [3], in test [4], in test [5] and in test [6] was more than 20 µM in each case. Besides, in test [7], the half-maximal inhibitory concentration (IC50) is more than 20 µM.

With `C[C@@H]1C[C@H](O)C[C@H]2c3cc(OCc4cccc(F)c4)c(OCc4cccc(F)c4)cc3CCN12`, the half-maximal inhibitory concentration (IC50) in test [1] is 4.45 µM; in test [2], 1.08 µM; in test [3] it was 1.31 µM; in test [4], 0.62 µM; in test [5], 1.23 µM; in test [6] it was 1.36 µM. Besides, the concentration for half-maximal inhibition (IC50) in test [7] was found to be 3.05 µM.

As to `O[C@@H]1C[C@@H](c2ccccc2)N2CCc3ccc(OCc4ccccc4)cc3[C@@H]2C1`, the 50% inhibitory concentration (IC50) in test [1], in test [2], in test [3], in test [4], in test [5] and in test [6] was more than 20 µM each time. Moreover, the concentration for half-maximal inhibition (IC50) in test [7] was more than 20 µM.

What is called IC50 is the concentration that gives 50% inhibition.
